# Laboratory results published in ChEMBL document CHEMBL3124924, “Bifunctional ethyl 2-amino-4-methylthiazole-5-carboxylate derivatives: synthesis and in vitro biological evaluation as antimicrobial and anticancer agents” (2014).
# Calls of active or inactive are those of the source. No cut-off for these calls is given here.
# System: U-251
# Test: Cytotoxicity against human U251 cells assessed as growth inhibition at 10 uM after 48 hrs by SRB assay
# Format: functional
# Details: U-251, 48 h, read-out: GI
# Method in brief: (§1)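 NCI-60 one-dose primary screen run by the NCI Drug Evaluation Branch across the full 60-line panel. Single high-dose treatment with 48 h continuous drug exposure. Cell growth estimated by sulforhodamine B protein staining. Results given as percent growth of treated cells and expressed as percentage growth inhibition.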
row,Compound,inhibition of growth at 10 µM [%]
1,CCOC(=O)c1sc(NC(=O)c2cc(OC)c(OC)c(OC)c2)nc1C,< 10

# System: CCRF-CEM
# Test: Cytotoxicity against human CCRF-CEM cells assessed as growth inhibition at 10 uM after 48 hrs by SRB assay
# Format: functional
# Details: read-out: GI
# Method in brief: as §1
row,Compound,inhibition of growth at 10 µM [%]
1,CCOC(=O)c1sc(NC(=O)c2cc(OC)c(OC)c(OC)c2)nc1C,11.7

# System: HT-29
# Test: Cytotoxicity against human HT-29 cells assessed as growth inhibition at 10 uM after 48 hrs by SRB assay
# Format: functional
# Details: HT-29, 48 h, read-out: GI
# Method in brief: as §1
row,Compound,inhibition of growth at 10 µM [%]
1,CCOC(=O)c1sc(NC(=O)c2cc(OC)c(OC)c(OC)c2)nc1C,< 10

# System: K562
# Test: Cytotoxicity against human K562 cells assessed as growth inhibition at 10 uM after 48 hrs by SRB assay
# Format: functional
# Details: K562, 48 h, read-out: GI
# Method in brief: as §1
row,Compound,inhibition of growth at 10 µM [%]
1,CCOC(=O)c1sc(NC(=O)c2cc(OC)c(OC)c(OC)c2)nc1C,49

# System: HCT-15
# Test: Cytotoxicity against human HCT15 cells assessed as growth inhibition at 10 uM after 48 hrs by SRB assay
# Format: functional
# Details: HCT-15, 48 h, read-out: GI
# Method in brief: as §1
row,Compound,inhibition of growth at 10 µM [%]
1,CCOC(=O)c1sc(NC(=O)c2cc(OC)c(OC)c(OC)c2)nc1C,5.3

# System: Pseudomonas aeruginosa
# Test: Antibacterial activity against Pseudomonas aeruginosa ATCC 27853 assessed as growth inhibition after 48 hrs by two-fold serial dilution assay
# Format: functional
# Details: ATCC 27853, 48 h
# Method in brief: (§2)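 Twofold serial broth dilution run on compounds giving inhibition zones of 13 mm or more. Organisms pre-grown in suitable broth at 37 °C, 24 h for bacteria and 48 h for fungi. Dilution series 200, 100, 50, 25, 12.5, 6.25. Each 5 mL tube inoculated with 0.1 mL and incubated 37 °C for 48 h. Tubes scored for presence or absence of growth.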
row,Compound,MIC [µg/mL]
1,CCOC(=O)c1sc(NC(=O)c2cc(OC)c(OC)c(OC)c2)nc1C,50

# System: SW-620
# Test: Cytotoxicity against human SW620 cells assessed as growth inhibition at 10 uM after 48 hrs by SRB assay
# Format: functional
# Details: SW-620, 48 h, read-out: GI
# Method in brief: as §1
row,Compound,inhibition of growth at 10 µM [%]
1,CCOC(=O)c1sc(NC(=O)c2cc(OC)c(OC)c(OC)c2)nc1C,< 10

# System: Staphylococcus aureus
# Test: Antibacterial activity against Staphylococcus aureus ATCC 6538 assessed as growth inhibition after 48 hrs by two-fold serial dilution assay
# Format: functional
# Details: ATCC 6538, 48 h
# Method in brief: as §2
row,Compound,MIC [µg/mL]
1,CCOC(=O)c1sc(NC(=O)c2cc(OC)c(OC)c(OC)c2)nc1C,6.25

# System: HCT-116
# Test: Cytotoxicity against human HCT116 cells assessed as growth inhibition at 10 uM after 48 hrs by SRB assay
# Format: functional
# Details: HCT-116, 48 h, read-out: GI
# Method in brief: as §1
row,Compound,inhibition of growth at 10 µM [%]
1,CCOC(=O)c1sc(NC(=O)c2cc(OC)c(OC)c(OC)c2)nc1C,4.01

# System: Bacillus spizizenii
# Test: Antibacterial activity against Bacillus subtilis ATCC 6633 assessed as growth inhibition after 48 hrs by two-fold serial dilution assay
# Format: functional
# Details: ATCC 6633, 48 h
# Method in brief: as §2
row,Compound,MIC [µg/mL]
1,CCOC(=O)c1sc(NC(=O)c2cc(OC)c(OC)c(OC)c2)nc1C,25

# System: Candida albicans
# Test: Antifungal activity against Candida albicans ATCC 10231 assessed as growth inhibition at 1 mg/mL after 48 hrs by agar-cup diffusion method
# Format: functional
# Details: ATCC 10231, 48 h, read-out: DIZ
# Method in brief: (§3)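 Agar-cup diffusion: 1 mL of 6 h broth culture seeded per 100 mL molten sterile agar at 45 °C and poured into plates. 8 mm cups cut, each filled with 0.1 mL of 1 mg/mL test solution. Incubated 37 °C for 24 h, 48 h for C. albicans. DMSO control per organism. Inhibition zone diameter in mm, mean of three measurements.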
row,Compound,zone of inhibition at 1000 µg/mL [mm]
1,CCOC(=O)c1sc(NC(=O)c2cc(OC)c(OC)c(OC)c2)nc1C,> 13

# System: NCI-H226
# Test: Cytotoxicity against human NCI-H226 cells assessed as growth inhibition at 10 uM after 48 hrs by SRB assay
# Format: functional
# Details: NCI-H226, 48 h, read-out: GI
# Method in brief: as §1
row,Compound,inhibition of growth at 10 µM [%]
1,CCOC(=O)c1sc(NC(=O)c2cc(OC)c(OC)c(OC)c2)nc1C,12

# System: Escherichia coli
# Test: Antibacterial activity against Escherichia coli ATCC 25922 assessed as growth inhibition at 1 mg/mL after 24 hrs by agar-cup diffusion method
# Format: functional
# Details: ATCC 25922, 24 h, read-out: DIZ
# Method in brief: as §3
row,Compound,zone of inhibition at 1000 µg/mL [mm]
1,CCOC(=O)c1sc(NC(=O)c2cc(OC)c(OC)c(OC)c2)nc1C,> 13

# System: SK-MEL-2
# Test: Cytotoxicity against human SK-MEL-2 cells assessed as growth inhibition at 10 uM after 48 hrs by SRB assay
# Format: functional
# Details: SK-MEL-2, 48 h, read-out: GI
# Method in brief: as §1
row,Compound,inhibition of growth at 10 µM [%]
1,CCOC(=O)c1sc(NC(=O)c2cc(OC)c(OC)c(OC)c2)nc1C,69.1

# System: MDA-MB-468
# Test: Cytotoxicity against human MDA-MB-468 cells assessed as growth inhibition at 10 uM after 48 hrs by SRB assay
# Format: functional
# Details: MDA-MB-468, 48 h, read-out: GI
# Method in brief: as §1
row,Compound,inhibition of growth at 10 µM [%]
1,CCOC(=O)c1sc(NC(=O)c2cc(OC)c(OC)c(OC)c2)nc1C,8.82

# System: Escherichia coli
# Test: Bactericidal activity against Escherichia coli ATCC 25922 after 18 hrs
# Format: functional
# Details: ATCC 25922, 18 h
# Method in brief: (§4)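 Continuation of the broth-dilution MIC test. A loopful from each tube without visible growth spread on a quarter of a Mueller-Hinton agar plate and incubated 18 h. Lowest concentration giving no growth on subculture taken as the MBC.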
row,Compound,MBC [µg/mL]
1,CCOC(=O)c1sc(NC(=O)c2cc(OC)c(OC)c(OC)c2)nc1C,12.5

# System: Bacillus spizizenii
# Test: Bactericidal activity against Bacillus subtilis ATCC 6633 after 18 hrs
# Format: functional
# Details: ATCC 6633, 18 h
# Method in brief: as §4
row,Compound,MBC [µg/mL]
1,CCOC(=O)c1sc(NC(=O)c2cc(OC)c(OC)c(OC)c2)nc1C,50

# System: UACC-62
# Test: Cytotoxicity against human UACC62 cells assessed as growth inhibition at 10 uM after 48 hrs by SRB assay
# Format: functional
# Details: UACC-62, 48 h, read-out: GI
# Method in brief: as §1
row,Compound,inhibition of growth at 10 µM [%]
1,CCOC(=O)c1sc(NC(=O)c2cc(OC)c(OC)c(OC)c2)nc1C,11.5

# System: LOX IMVI
# Test: Cytotoxicity against human LOXIMVI cells assessed as growth inhibition at 10 uM after 48 hrs by SRB assay
# Format: functional
# Details: read-out: GI
# Method in brief: as §1
row,Compound,inhibition of growth at 10 µM [%]
1,CCOC(=O)c1sc(NC(=O)c2cc(OC)c(OC)c(OC)c2)nc1C,3.7

# System: PC-3
# Test: Cytotoxicity against human PC3 cells assessed as growth inhibition at 10 uM after 48 hrs by SRB assay
# Format: functional
# Details: PC-3, 48 h, read-out: GI
# Method in brief: as §1
row,Compound,inhibition of growth at 10 µM [%]
1,CCOC(=O)c1sc(NC(=O)c2cc(OC)c(OC)c(OC)c2)nc1C,35

# System: HCC 2998
# Test: Cytotoxicity against human HCC2998 cells assessed as growth inhibition at 10 uM after 48 hrs by SRB assay
# Format: functional
# Details: HCC 2998, 48 h, read-out: GI
# Method in brief: as §1
row,Compound,inhibition of growth at 10 µM [%]
1,CCOC(=O)c1sc(NC(=O)c2cc(OC)c(OC)c(OC)c2)nc1C,42.7

# System: NCI-H522
# Test: Cytotoxicity against human NCI-H522 cells assessed as growth inhibition at 10 uM after 48 hrs by SRB assay
# Format: functional
# Details: NCI-H522, 48 h, read-out: GI
# Method in brief: as §1
row,Compound,inhibition of growth at 10 µM [%]
1,CCOC(=O)c1sc(NC(=O)c2cc(OC)c(OC)c(OC)c2)nc1C,32.6

# System: SR
# Test: Cytotoxicity against human SR cells assessed as growth inhibition at 10 uM after 48 hrs by SRB assay
# Format: functional
# Details: read-out: GI
# Method in brief: as §1
row,Compound,inhibition of growth at 10 µM [%]
1,CCOC(=O)c1sc(NC(=O)c2cc(OC)c(OC)c(OC)c2)nc1C,21

# System: RPMI-8226
# Test: Cytotoxicity against human RPMI8226 cells assessed as growth inhibition at 10 uM after 48 hrs by SRB assay
# Format: functional
# Details: RPMI-8226, 48 h, read-out: GI
# Method in brief: as §1
row,Compound,inhibition of growth at 10 µM [%]
1,CCOC(=O)c1sc(NC(=O)c2cc(OC)c(OC)c(OC)c2)nc1C,17

# System: Pseudomonas aeruginosa
# Test: Antibacterial activity against Pseudomonas aeruginosa ATCC 27853 assessed as growth inhibition at 1 mg/mL after 24 hrs by agar-cup diffusion method
# Format: functional
# Details: ATCC 27853, 24 h, read-out: DIZ
# Method in brief: as §3
row,Compound,zone of inhibition at 1000 µg/mL [mm]
1,CCOC(=O)c1sc(NC(=O)c2cc(OC)c(OC)c(OC)c2)nc1C,> 13

# System: SN12C
# Test: Cytotoxicity against human SN12C cells assessed as growth inhibition at 10 uM after 48 hrs by SRB assay
# Format: functional
# Details: read-out: GI
# Method in brief: as §1
row,Compound,inhibition of growth at 10 µM [%]
1,CCOC(=O)c1sc(NC(=O)c2cc(OC)c(OC)c(OC)c2)nc1C,7.38

# System: SF-268
# Test: Cytotoxicity against human SF268 cells assessed as growth inhibition at 10 uM after 48 hrs by SRB assay
# Format: functional
# Details: SF-268, 48 h, read-out: GI
# Method in brief: as §1
row,Compound,inhibition of growth at 10 µM [%]
1,CCOC(=O)c1sc(NC(=O)c2cc(OC)c(OC)c(OC)c2)nc1C,3.75

# System: Staphylococcus aureus
# Test: Bactericidal activity against Staphylococcus aureus ATCC 6538 after 18 hrs
# Format: functional
# Details: ATCC 6538, 18 h
# Method in brief: as §4
row,Compound,MBC [µg/mL]
1,CCOC(=O)c1sc(NC(=O)c2cc(OC)c(OC)c(OC)c2)nc1C,6.25

# System: IGROV-1
# Test: Cytotoxicity against human IGROV1 cells assessed as growth inhibition at 10 uM after 48 hrs by SRB assay
# Format: functional
# Details: IGROV-1, 48 h, read-out: GI
# Method in brief: as §1
row,Compound,inhibition of growth at 10 µM [%]
1,CCOC(=O)c1sc(NC(=O)c2cc(OC)c(OC)c(OC)c2)nc1C,< 10

# System: T47D
# Test: Cytotoxicity against human T47D cells assessed as growth inhibition at 10 uM after 48 hrs by SRB assay
# Format: functional
# Details: read-out: GI
# Method in brief: as §1
row,Compound,inhibition of growth at 10 µM [%]
1,CCOC(=O)c1sc(NC(=O)c2cc(OC)c(OC)c(OC)c2)nc1C,< 10

# System: Staphylococcus aureus
# Test: Antibacterial activity against Staphylococcus aureus ATCC 6538 assessed as growth inhibition at 1 mg/mL after 24 hrs by agar-cup diffusion method
# Format: functional
# Details: ATCC 6538, 24 h, read-out: DIZ
# Method in brief: as §3
row,Compound,zone of inhibition at 1000 µg/mL [mm]
1,CCOC(=O)c1sc(NC(=O)c2cc(OC)c(OC)c(OC)c2)nc1C,> 13

# System: Aspergillus niger
# Test: Antifungal activity against Aspergillus niger assessed as growth inhibition at 1 mg/mL after 24 hrs by agar-cup diffusion method
# Format: functional, organism-based
# Details: not given
# Method in brief: as §3
row,Compound,growth inhibition (GI)
1,CCOC(=O)c1sc(NC(=O)c2cc(OC)c(OC)c(OC)c2)nc1C,inactive
